Data as given in paper PMC6177216 (Journal of controlled release : official journal of the …, 2018).
Read-outs that look alike come from different tables or passages of the source.

Columns and labels:
[1] = test system: MCF-7 human breast cancer cells; assay: MTT cytotoxicity assay in MCF-7 cells; type: cell-based; conditions: for inhibition of cell proliferation (in words): MTT
Method in brief: (§1)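 Cells seeded at 5×10³ (MCF-7) or 3×10³ (PC-3) per well and grown 24 h in DMEM with 10% FBS and 1% streptomycin/penicillin. They were then exposed for 48 h to various concentrations of test compound alone or combined with another anticancer agent. Viability was read by MTT. IC50 came from fitting an inhibitory normalised dose-response model with variable slope.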

[2] = test system: 4T1.2 mouse breast cancer cells; assay: MTT cytotoxicity assay in 4T1.2 cells; type: cell-based
[3] = test system: PC-3 human prostate cancer cells; assay: MTT cytotoxicity assay in PC-3 cells; type: cell-based
Method in brief: as §1

GCS mRNA [4] = assay: GCS mRNA expression by real-time PCR in MCF-7 cells; type: cell-based, human; conditions: 48 h; for effect on GCS mRNA expression: various concentrations
GCS mRNA [5] = assay: GCS mRNA expression by real-time PCR in 4T1.2 cells; type: cell-based, mouse; conditions: 48 h; for effect on GCS mRNA expression: various concentrations
ceramides in MCF-7 cells = assay: Ceramide levels by LC/MS in MCF-7 cells; type: cell-based, human; conditions: PPMP 1.7 μM and/or DOX 100 nM, 48 h
Method in brief: (§2)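 Cells seeded at 2×10⁴ (4T1.2) or 6×10⁴ (MCF-7) per well in DMEM with 10% FBS and 1% penicillin-streptomycin for 24 h. Medium was then replaced with 2% FBS medium containing test compound, free or micellar. After 48 h, cells were washed with ice-cold D-PBS and lysed in 0.2% SDS, with an aliquot kept for protein assay. Lipids were resuspended in ACN/IPA/H₂O (1:1:1) and analysed by HPLC-ESI-MS/MS. Peak areas were quantified against C6-ceramide internal standard and normalised to protein.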

ceramides in 4T1.2 cells = assay: Ceramide levels by LC/MS in 4T1.2 cells; type: cell-based, mouse; conditions: PPMP 1.7 μM and/or DOX 100 nM, 48 h
Method in brief: as §2

[6] = In vitro DOX release by dialysis in DPBS; type: physicochemical; conditions: DOX 0.5 mg/mL
Method in brief: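 Dialysis release was run alongside free drug and drug loaded in a pharmacologically inert copolymer micelle as comparators. Cumulative release was followed from 0 to 72 h in triplicate.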

[7] = Plasma pharmacokinetics of DOX; type: in vivo, tumor-free female CD1 mice; conditions: DOX in plasma; i.v. 5 mg/kg DOX; CD1 mice

CCCCCCCCCCCCCCCC(=O)NC(CN1CCOCC1)C(O)c1ccccc1 (centres unmarked) [PPMP, 1-phenyl-2-palmitoylamino-3-morpholino-1-propanol]
IC50 ([1]; Homo sapiens, MCF7, 48 h, read-out: D501, IC50 of PPMP in single treatment): 5.7 ± 0.4 µM | inhibition of cell proliferation (in words) ([1]; MCF-7, 48 h): concentration-dependent inhibition | cytotoxicity / inhibition of proliferation (in words) ([2]; 4T1.2, 48 h, MTT): inhibited the proliferation | IC50 ([2]; Mus musculus, 4T1.2, 48 h, read-out: D501, IC50 of PPMP in single treatment): 2.2 ± 0.1 µM | IC50 ([3]; Homo sapiens, PC-3, 48 h, read-out: D501, IC50 of PPMP in single treatment): 3.4 ± 0.1 µM | effect on DOX-induced upregulation of GCS mRNA expression (GCS mRNA [4]; PPMP 1.7 μM, DOX 100 nM): effective in inhibiting | effect on basal level of GCS mRNA (GCS mRNA [4]; PPMP concentration 1.7 μM): significant decreases | effect on DOX-induced upregulation of GCS mRNA expression (GCS mRNA [5]; PPMP 1.7 μM, DOX 100 nM): effective in inhibiting | effect on basal level of GCS mRNA (GCS mRNA [5]; PPMP concentration 1.7 μM): significant decreases | effect on amount of C16 ceramide (ceramides in MCF-7 cells): modest increase | effect on amount of C16 ceramide (ceramides in 4T1.2 cells): modest increase

COc1cccc2c1C(=O)c1c(O)c3c(c(O)c1C2=O)C[C@@](O)(C(=O)CO)C[C@@H]3O[C@H]1C[C@H](N)[C@H](O)[C@H](C)O1 [DOX, Doxorubicin]
inhibition of cell proliferation (in words) ([1]; MCF-7, 48 h): concentration-dependent inhibition | increase of GCS mRNA expression level (GCS mRNA [4]; DOX 200 nM): 4.2 fold | effect on GCS mRNA expression (GCS mRNA [4]): significant increases | effect on GCS mRNA expression (GCS mRNA [5]): similarly observed | effect on amount of C16 ceramide (ceramides in MCF-7 cells): significantly induced | effect on amount of C16 ceramide (ceramides in 4T1.2 cells): significantly induced | DOX released ([6]; in 2 h): Forty eight | DOX released ([6]; within 12 h): around 83% | AUC0−∞ [7]: 9200 ng·h/mL | CL [7]: 10.87 µL/h | Cmax [7]: 4410 µg/mL | T1/2 [7]: 3.35 h | Vd [7]: 52.49 µL

CC(=O)O[C@H]1C(=O)[C@@]2(C)[C@H]([C@H](OC(=O)c3ccccc3)[C@]3(O)C[C@H](OC(=O)[C@H](O)[C@@H](NC(=O)c4ccccc4)c4ccccc4)C(C)=C1C3(C)C)[C@]1(OC(C)=O)CO[C@@H]1C[C@@H]2O [PTX, paclitaxel]
IC50 ([1]; Homo sapiens, MCF7, 48 h, read-out: D502, IC50 of drug 2 in single treatment): 7.14 ± 1.87 µg/mL | IC50 ([2]; Mus musculus, 4T1.2, 48 h, read-out: D502, IC50 of drug 2 in single treatment): 0.108 ± 0.0181 µg/mL | IC50 ([3]; Homo sapiens, PC-3, 48 h, read-out: D502, IC50 of drug 2 in single treatment): 0.0043 ± 0.0002 µg/mL | effect on GCS mRNA expression (GCS mRNA [4]): significant induction | effect on GCS mRNA expression (GCS mRNA [5]): not in 4T1.2 cells

CCCCCCCCCCCCC/C=C/[C@@H](O)[C@H](CO)NC(=O)CCCCC [C6-ceramide]
IC50 ([1]; read-out: D502, IC50 of drug 2 in single treatment, MCF-7, 48 h): 6.2 ± 0.2 µM | IC50 ([2]; read-out: D502, IC50 of drug 2 in single treatment, 4T1.2, 48 h): 2.8 ± 0.2 µM | IC50 ([3]; read-out: D502, IC50 of drug 2 in single treatment, PC-3, 48 h): 1.6 ± 0.1 µM | increase of GCS mRNA expression level (GCS mRNA [4]; C6-ceramide 2 μM): 6.5 fold | effect on GCS mRNA expression (GCS mRNA [4]): significant increases | effect on GCS mRNA expression (GCS mRNA [5]): similarly observed
